Experimental data published in ChEMBL document CHEMBL4680221, “Discovery of pyrazole derivatives as cellular active inhibitors of histone lysine specific demethylase 5B (KDM5B/JARID1B)” (Eur J Med Chem, 2020).
The source made the active and inactive calls. No cut-off for these calls is given here.

Key:
MKN-45 [1] = experiment: Inhibition of KDM4 in human MKN-45 cells assessed as increase in H3K9me2 accumulation at 0.5 to 20 uM measured after 5 days by Western blot analysis; format: cell-based; details: dose 0.5-20 µM, time 5.0 day
Method in brief: (§1)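 MKN45 cells were treated for 5 days and lysed in RIPA buffer. About 30 µg protein was run on 10% SDS-PAGE and transferred to 0.2 µm nitrocellulose, then blocked with 5% milk in PBS for 2 h. Blots were probed for histone methylation marks with histone 3 as loading control and detected by ECL.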

[2] = biological target: T1, Lysine-specific demethylase 5B (Homo sapiens, UniProt Q9UGL1); experiment: Inhibition of KDM5B in human MKN-45 cells assessed as increase in H3K4me2 accumulation measured after 5 days by Hoechst 33342 staining based immunofluorescence assay; format: cell-based; details: time 5.0 day
T1 sequence (Q9UGL1 whole entry): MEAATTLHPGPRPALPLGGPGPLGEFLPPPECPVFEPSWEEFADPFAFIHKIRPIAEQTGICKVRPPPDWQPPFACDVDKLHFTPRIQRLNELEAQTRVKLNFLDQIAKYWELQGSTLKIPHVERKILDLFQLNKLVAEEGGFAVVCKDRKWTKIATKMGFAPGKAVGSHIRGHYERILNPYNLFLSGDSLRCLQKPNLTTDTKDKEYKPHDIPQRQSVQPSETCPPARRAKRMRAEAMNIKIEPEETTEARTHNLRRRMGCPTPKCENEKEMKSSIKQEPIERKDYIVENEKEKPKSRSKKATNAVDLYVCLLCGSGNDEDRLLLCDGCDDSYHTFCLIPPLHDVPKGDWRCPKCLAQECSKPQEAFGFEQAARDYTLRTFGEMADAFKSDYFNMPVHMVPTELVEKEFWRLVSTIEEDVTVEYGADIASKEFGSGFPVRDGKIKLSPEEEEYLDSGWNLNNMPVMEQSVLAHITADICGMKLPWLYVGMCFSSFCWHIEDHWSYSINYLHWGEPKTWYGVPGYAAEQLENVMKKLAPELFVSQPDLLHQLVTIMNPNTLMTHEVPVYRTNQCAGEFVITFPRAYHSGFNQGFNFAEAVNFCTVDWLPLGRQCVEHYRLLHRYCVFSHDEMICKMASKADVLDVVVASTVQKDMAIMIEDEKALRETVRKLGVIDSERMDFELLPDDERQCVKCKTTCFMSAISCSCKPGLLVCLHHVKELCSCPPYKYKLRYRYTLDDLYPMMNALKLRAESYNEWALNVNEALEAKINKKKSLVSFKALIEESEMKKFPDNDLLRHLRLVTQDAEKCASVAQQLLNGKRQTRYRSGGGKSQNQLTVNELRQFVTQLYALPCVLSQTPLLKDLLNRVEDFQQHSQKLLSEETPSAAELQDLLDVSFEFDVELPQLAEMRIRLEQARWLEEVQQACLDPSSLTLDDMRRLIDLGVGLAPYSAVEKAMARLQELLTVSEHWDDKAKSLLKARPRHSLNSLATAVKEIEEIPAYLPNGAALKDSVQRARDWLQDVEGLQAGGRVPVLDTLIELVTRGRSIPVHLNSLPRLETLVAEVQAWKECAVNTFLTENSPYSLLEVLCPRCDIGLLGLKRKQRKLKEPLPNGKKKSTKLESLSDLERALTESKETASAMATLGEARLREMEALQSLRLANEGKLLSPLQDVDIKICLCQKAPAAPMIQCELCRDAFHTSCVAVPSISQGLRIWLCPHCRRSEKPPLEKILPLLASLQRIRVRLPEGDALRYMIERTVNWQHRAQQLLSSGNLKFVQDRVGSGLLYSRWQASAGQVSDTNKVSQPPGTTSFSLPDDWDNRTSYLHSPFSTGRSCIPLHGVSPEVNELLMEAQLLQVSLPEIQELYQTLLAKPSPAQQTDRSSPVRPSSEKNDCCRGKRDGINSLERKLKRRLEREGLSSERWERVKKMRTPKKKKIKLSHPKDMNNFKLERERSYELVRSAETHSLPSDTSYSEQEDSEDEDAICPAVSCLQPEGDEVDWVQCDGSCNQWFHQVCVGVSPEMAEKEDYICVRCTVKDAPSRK
Method in brief: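 MKN45 cells were seeded and left 24 h, then treated for 5 days. Cells were fixed in 4% paraformaldehyde, permeabilised with 0.1% Triton X-100 for 20 min and blocked with 5% BSA for 1 h. H3K4me2 or H3K4me3 primary antibody was applied at 4°C overnight, followed by Alexa Fluor 488 secondary and Hoechst 33342 (5 µg/mL) nuclear stain. Signal was quantified by high content imaging; three independent experiments.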

MKN-45 [3] = experiment: Inhibition of KDM6 in human MKN-45 cells assessed as increase in H3K27me2 accumulation at 0.5 to 20 uM measured after 5 days by Western blot analysis; format: cell-based; details: dose 0.5-20 µM, time 5.0 day; method in brief: as §1
[4] = biological target: T2, Lysine-specific demethylase 4A (Homo sapiens, UniProt O75164); experiment: Inhibition of KDM4A (unknown origin)
T2 sequence (O75164 whole entry): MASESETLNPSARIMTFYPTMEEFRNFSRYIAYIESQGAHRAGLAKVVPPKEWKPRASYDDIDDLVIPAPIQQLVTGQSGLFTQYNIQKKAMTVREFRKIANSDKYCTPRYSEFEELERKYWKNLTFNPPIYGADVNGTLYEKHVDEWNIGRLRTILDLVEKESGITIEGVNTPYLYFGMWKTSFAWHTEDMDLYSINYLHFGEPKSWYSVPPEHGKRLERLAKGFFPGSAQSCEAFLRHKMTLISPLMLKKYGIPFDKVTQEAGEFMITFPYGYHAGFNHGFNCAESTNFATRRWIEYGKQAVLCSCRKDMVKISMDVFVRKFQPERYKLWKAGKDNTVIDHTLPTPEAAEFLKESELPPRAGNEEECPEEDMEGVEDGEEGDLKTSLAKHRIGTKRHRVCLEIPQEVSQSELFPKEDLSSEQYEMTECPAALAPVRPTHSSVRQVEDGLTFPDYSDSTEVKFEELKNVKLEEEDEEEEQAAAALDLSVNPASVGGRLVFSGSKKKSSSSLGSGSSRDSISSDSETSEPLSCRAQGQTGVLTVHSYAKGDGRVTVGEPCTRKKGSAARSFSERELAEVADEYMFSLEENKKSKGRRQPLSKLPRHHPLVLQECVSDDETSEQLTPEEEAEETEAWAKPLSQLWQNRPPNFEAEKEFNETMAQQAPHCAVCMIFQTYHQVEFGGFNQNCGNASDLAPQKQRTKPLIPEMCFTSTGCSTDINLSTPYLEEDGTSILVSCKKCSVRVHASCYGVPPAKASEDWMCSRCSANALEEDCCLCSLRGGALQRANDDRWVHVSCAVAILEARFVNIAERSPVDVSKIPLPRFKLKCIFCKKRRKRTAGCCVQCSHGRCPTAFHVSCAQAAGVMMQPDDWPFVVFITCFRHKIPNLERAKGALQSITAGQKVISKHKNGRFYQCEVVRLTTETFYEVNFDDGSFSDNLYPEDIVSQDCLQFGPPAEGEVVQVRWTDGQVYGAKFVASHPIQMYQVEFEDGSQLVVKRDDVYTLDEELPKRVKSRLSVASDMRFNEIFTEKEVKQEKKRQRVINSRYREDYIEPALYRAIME

[5] = biological target: T3, Lysine-specific demethylase 5C (Homo sapiens, UniProt P41229); experiment: Inhibition of KDM5C (unknown origin)
T3 sequence (P41229 whole entry): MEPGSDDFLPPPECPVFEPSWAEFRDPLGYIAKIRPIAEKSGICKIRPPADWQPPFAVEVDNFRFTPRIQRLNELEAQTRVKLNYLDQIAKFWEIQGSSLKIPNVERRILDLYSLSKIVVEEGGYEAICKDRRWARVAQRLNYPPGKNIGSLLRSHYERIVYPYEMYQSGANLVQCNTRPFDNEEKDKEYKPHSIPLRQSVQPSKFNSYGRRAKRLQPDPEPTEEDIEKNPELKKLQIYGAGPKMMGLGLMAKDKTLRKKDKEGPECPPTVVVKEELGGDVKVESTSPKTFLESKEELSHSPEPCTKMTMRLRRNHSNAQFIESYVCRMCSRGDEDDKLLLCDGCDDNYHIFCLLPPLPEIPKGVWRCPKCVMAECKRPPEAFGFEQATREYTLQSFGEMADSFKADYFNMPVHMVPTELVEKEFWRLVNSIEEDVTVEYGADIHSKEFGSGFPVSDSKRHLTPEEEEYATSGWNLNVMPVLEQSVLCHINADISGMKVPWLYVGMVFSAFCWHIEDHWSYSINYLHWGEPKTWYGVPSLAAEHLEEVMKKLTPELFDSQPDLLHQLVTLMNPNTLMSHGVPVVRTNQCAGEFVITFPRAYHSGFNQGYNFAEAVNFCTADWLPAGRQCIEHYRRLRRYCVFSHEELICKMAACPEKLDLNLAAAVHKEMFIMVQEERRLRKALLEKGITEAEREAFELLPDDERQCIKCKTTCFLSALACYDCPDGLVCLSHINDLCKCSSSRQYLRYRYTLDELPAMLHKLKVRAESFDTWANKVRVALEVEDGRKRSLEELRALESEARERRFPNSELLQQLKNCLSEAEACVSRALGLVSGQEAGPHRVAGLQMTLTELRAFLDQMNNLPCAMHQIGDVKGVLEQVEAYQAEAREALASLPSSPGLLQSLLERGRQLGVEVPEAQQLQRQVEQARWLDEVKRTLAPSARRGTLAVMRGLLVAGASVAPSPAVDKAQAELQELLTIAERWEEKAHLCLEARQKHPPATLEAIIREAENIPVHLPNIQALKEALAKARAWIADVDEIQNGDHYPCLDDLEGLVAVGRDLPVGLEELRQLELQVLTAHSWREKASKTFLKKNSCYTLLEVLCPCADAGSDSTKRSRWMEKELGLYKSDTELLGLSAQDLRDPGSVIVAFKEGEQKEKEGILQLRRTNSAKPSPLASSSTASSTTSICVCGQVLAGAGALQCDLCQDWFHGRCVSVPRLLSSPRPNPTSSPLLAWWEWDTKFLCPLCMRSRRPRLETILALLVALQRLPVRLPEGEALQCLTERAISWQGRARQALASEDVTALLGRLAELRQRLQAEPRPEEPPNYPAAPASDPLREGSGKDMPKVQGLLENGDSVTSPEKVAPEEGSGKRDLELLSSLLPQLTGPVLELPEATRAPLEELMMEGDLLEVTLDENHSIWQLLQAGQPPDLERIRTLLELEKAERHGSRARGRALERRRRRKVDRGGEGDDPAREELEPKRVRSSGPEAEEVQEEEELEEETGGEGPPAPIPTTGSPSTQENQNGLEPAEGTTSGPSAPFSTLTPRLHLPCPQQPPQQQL

[6] = biological target: T4, Lysine-specific demethylase 5A (Homo sapiens, UniProt P29375); experiment: Inhibition of KDM5A (unknown origin) at 0.01 uM relative to control
T4 sequence (P29375 whole entry): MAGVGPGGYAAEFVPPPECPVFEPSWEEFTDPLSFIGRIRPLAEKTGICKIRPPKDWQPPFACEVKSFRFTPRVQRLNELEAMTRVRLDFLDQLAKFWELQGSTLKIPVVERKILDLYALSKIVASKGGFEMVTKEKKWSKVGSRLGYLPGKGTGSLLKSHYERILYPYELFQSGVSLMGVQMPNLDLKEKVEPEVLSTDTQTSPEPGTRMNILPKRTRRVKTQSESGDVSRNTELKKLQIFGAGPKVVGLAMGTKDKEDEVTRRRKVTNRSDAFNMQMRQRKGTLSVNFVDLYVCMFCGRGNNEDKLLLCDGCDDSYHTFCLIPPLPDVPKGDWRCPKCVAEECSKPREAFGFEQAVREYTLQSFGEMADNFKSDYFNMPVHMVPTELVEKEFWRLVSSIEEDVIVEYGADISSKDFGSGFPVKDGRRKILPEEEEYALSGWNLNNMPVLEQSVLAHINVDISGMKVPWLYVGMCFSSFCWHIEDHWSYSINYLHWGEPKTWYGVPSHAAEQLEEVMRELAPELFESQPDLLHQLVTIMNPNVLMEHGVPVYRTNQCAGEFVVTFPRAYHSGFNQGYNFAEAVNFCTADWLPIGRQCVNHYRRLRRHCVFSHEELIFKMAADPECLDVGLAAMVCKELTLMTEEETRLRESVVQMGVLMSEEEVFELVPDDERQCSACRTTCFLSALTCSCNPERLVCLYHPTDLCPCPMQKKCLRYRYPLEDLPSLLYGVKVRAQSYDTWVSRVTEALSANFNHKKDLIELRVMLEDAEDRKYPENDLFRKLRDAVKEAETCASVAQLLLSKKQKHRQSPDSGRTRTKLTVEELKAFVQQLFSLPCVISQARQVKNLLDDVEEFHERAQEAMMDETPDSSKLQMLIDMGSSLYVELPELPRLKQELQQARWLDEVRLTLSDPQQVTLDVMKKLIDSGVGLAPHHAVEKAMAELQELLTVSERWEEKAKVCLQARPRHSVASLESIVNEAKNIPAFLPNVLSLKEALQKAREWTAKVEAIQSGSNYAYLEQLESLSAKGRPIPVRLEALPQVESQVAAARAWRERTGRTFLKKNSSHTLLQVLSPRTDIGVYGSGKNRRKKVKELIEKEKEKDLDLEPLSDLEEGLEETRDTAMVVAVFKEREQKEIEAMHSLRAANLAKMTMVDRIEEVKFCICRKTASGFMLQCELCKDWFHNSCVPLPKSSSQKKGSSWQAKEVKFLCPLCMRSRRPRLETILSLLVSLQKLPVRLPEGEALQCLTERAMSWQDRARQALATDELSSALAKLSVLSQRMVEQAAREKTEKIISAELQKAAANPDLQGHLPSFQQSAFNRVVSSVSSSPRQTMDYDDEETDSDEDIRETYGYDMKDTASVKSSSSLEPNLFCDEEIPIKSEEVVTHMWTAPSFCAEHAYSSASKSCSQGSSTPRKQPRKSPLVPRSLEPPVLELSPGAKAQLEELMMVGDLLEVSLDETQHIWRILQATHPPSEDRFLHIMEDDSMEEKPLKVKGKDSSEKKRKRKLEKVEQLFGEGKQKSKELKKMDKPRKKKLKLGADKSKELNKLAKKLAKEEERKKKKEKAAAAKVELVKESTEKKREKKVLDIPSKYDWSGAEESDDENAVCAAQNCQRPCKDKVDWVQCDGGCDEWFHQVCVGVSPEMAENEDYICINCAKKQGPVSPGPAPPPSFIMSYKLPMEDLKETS

[7] = biological target: T5, Lysine-specific demethylase 6B (Homo sapiens, UniProt O15054); experiment: Inhibition of KDM6B (unknown origin) at 1 uM relative to control
[8] = biological target: T3, Lysine-specific demethylase 5C; experiment: Inhibition of KDM5C (unknown origin) at 0.01 uM relative to control
[9] = biological target: T6, Lysine-specific demethylase 4A (Homo sapiens) (UniProt O75164); experiment: Inhibition of KDM4A (unknown origin) at 1 uM relative to control
T6 sequence (whole entry): T2 sequence (O75164 whole entry)

[10] = biological target: T3, Lysine-specific demethylase 5C; experiment: Inhibition of KDM5C (unknown origin) at 1 uM relative to control
MKN-45 [11] = experiment: Antimigratory activity in human MKN-45 cells measured after 24 hrs by transwell assay; format: functional, cell-based
[12] = Cytotoxicity against human GES1 cells assessed as reduction in cell proliferation at 100 uM by MTS assay relative to control; format: cell-based; details: read-out: Activity
Method in brief: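 Normal human gastric epithelial GES-1 cells, seeded at 3×10^3 cells per well and exposed to 100 μM. Antiproliferation rate was read by MTS assay.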

[13] = biological target: T1, Lysine-specific demethylase 5B; experiment: Inhibition of KDM5B in human MKN-45 cells assessed as increase in H3K4me1 accumulation at 0.5 to 20 uM measured after 5 days by Western blot analysis; format: cell-based; details: dose 0.5-20 µM, time 5.0 day; method in brief: as §1
[14] = biological target: T6, Lysine-specific demethylase 4A (Homo sapiens); experiment: Inhibition of KDM4A (unknown origin) at 0.01 uM relative to control
MKN-45 [15] = experiment: Antiproliferative activity against human MKN-45 cells assessed as reduction in cell proliferation measured after 4 days by MTS assay; format: functional, cell-based; details: MKN-45, 96 h
Method in brief: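 MKN45 cells were seeded at 3×10^3 cells per well and treated for 4 or 6 days, as indicated. Proliferation was read by MTS assay and IC50 derived. Three independent experiments, mean ± SD.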

[16] = biological target: T1, Lysine-specific demethylase 5B; experiment: Inhibition of KDM5B in human MKN-45 cells assessed as increase in H3K4me3 accumulation at 0.5 to 20 uM measured after 5 days by Western blot analysis; format: cell-based; details: dose 0.5-20 µM, time 5.0 day; method in brief: as §1
[17] = biological target: T1, Lysine-specific demethylase 5B; experiment: Inhibition of KDM5B in human MKN-45 cells assessed as protein stabilization measured after 1 hr by cellular thermal shift assay; format: cell-based
Method in brief: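 MKN45 cells (5×10^5) were treated with compound or DMSO for 1 h, washed in PBS and resuspended in PBS with protease inhibitors. Cells were heated at 46 °C for 3 min, then freeze-thawed three times in liquid nitrogen. KDM5B in the supernatant was measured by western blot with GAPDH control. Repeated three times.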

[18] = biological target: T5, Lysine-specific demethylase 6B; experiment: Inhibition of KDM6B (unknown origin)
[19] = biological target: T4, Lysine-specific demethylase 5A; experiment: Inhibition of KDM5A (unknown origin) at 1 uM relative to control

## COc1ccc(-n2cc(C(=O)NCC(C)(C)N3CCOCC3)c(-c3ccccc3)n2)cc1
MKN-45 [1]
  inhibition: inactive
[2]
  inhibition: Dose-dependent effect
MKN-45 [3]
  inhibition: inactive
[4]
  IC50: 954 nM
[5]
  IC50: 24.8 nM
[6]
  inhibition: 20.1%
[7]
  inhibition: 19.6%
[8]
  inhibition: 16.4%
[9]
  inhibition: 56.2%
[10]
  inhibition: 80.2%
MKN-45 [11]
  Activity: Dose-dependent effect
[12]
  inhibition at 100 µM: < 10%
[13]
  inhibition: inactive
[14]
  inhibition: 5.12%
MKN-45 [15]
  IC50: 26700 nM
[16]
  inhibition: Active
[17]
  inhibition: Dose-dependent effect
[18]
  IC50: > 1000 nM
[19]
  inhibition: 79.3%
